Key:
[1] = target: T1, Estrogen receptor (Bos taurus) (UniProt Q9XSB5+P49884); test: Relative displacement of [3H]estradiol from calf uterine estrogen receptor; type: protein assay
How it was run: (§1)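 Calf uterine cytosol was incubated with 1×10⁻⁹ M [³H]estradiol and five or six competitor concentrations for 16 h at 4 °C. Dextran-coated charcoal removed unbound ligand (90 min, 4 °C), and supernatant radioactivity was counted. The 50% displacement concentration was read from a semilog plot. RBA = [E2]/[I] × 100.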

[2] = target: T2, Estrogen receptor (Mus musculus) (UniProt O08537+P19785); test: Estrogenic activity in immature mouse using Uterine weight test at 1 ug dose; type: functional
How it was run: (§2)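 Immature female NMRI mice (10–12 g, 20 days old at start, 10 per group) got the compound sc daily for 3 consecutive days in 0.1 mL olive oil. Uteri were removed 24 h after the last injection, fixed in Bouin's solution, dried and weighed. Uterine growth stimulation is the estrogenic read-out.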

[3] = target: T2, Estrogen receptor (Mus musculus); test: Estrogenic activity in immature mouse using Uterine weight test at 50 ug dose; type: functional; how it was run: as §2
[4] = target: T2, Estrogen receptor (Mus musculus); test: Estrogenic activity in immature mouse using Uterine weight test at 5 ug dose; type: functional; how it was run: as §2
[5] = target: T2, Estrogen receptor (Mus musculus); test: Antiestrogenic activity in immature mouse Uterine weight test at 25 ug dose; type: functional
How it was run: (§3)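 Antiestrogenic read-out is inhibition of estrone-stimulated uterine growth, given as % inhibition. Immature female NMRI mice (10–12 g, 20 days old, 10 per group) received the compound sc daily for 3 days in 0.1 mL olive oil. Uteri were taken 24 h after the last dose, Bouin-fixed, dried and weighed.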

[6] = target: T2, Estrogen receptor (Mus musculus); test: Antiestrogenic activity in immature mouse Uterine weight test at 1 ug dose; type: functional; how it was run: as §3
[7] = target: T2, Estrogen receptor (Mus musculus); test: Antiestrogenic activity in immature mouse Uterine weight test at 5 ug dose; type: functional; how it was run: as §3
Mus musculus [8] = test: In vivo inhibition of hormone-dependent MXT mammary tumor in BDF1 mouse at 8.0 mg/kg dose; type: functional
How it was run: (§4)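 Transplantable hormone-dependent MXT tumor pieces (1 per animal) were implanted in BDF1 mice, then randomized into groups of 10. Dosing was sc three times weekly (Mon/Wed/Fri) in olive oil (0.1 mL/mouse) from day 1 after transplantation for 6 weeks, at equimolar doses. Read-out is tumor weight T/C % versus solvent control (mean of 10); significance α ≤ 0.05.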

[9] = target: T2, Estrogen receptor (Mus musculus); test: In vivo uterotrophic effect in hormone-dependent MXT mammary tumor bearing BDF1 mice at 8.0 mg/kg dose; type: functional, organism-based; design: dose 8 mg/kg
How it was run: (§5)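 Uterotrophic effect was measured in the same MXT tumor-bearing BDF1 mice (groups of 10). They were dosed sc three times weekly in olive oil (0.1 mL/mouse) for 6 weeks from day 1 after transplantation. Read-out is T/C % of uterotrophic effect versus solvent control after 6 weeks (mean of 10); significance α ≤ 0.05.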

Mus musculus [10] = test: In vivo inhibition of hormone-dependent MXT mammary tumor in BDF1 mouse at 11.3 mg/kg dose; type: functional; how it was run: as §4
[11] = target: T1, Estrogen receptor (Bos taurus); test: Tested in vitro for its binding affinity against Estrogen receptor; type: protein assay; how it was run: as §1
[12] = target: T2, Estrogen receptor (Mus musculus); test: Antiestrogenic activity in immature mouse Uterine weight test at 25 ug dose
[13] = target: T2, Estrogen receptor (Mus musculus); test: Estrogenic activity in immature mouse using Uterine weight test at 250 ug dose; type: functional; how it was run: as §2
[14] = target: T2, Estrogen receptor (Mus musculus); test: Antiestrogenic activity in immature mouse Uterine weight test at 100 ug dose; type: functional; how it was run: as §3
Mus musculus [15] = test: In vivo inhibition of hormone-dependent MXT mammary tumor in BDF1 mouse at 12 mg/kg dose; type: functional; how it was run: as §4
[16] = target: T2, Estrogen receptor (Mus musculus); test: In vivo uterotrophic effect in hormone-dependent MXT mammary tumor bearing BDF1 mice at 12 mg/kg dose; type: functional, organism-based; design: dose 12 mg/kg; how it was run: as §5
Mus musculus [17] = test: In vivo inhibition of hormone-dependent MXT mammary tumor in BDF1 mouse at 5.4 mg/kg dose; type: functional; how it was run: as §4
[18] = target: T2, Estrogen receptor (Mus musculus); test: Estrogenic activity in immature mouse using Uterine weight test at 0.5 ug dose; type: functional; how it was run: as §2
[19] = target: T2, Estrogen receptor (Mus musculus); test: Estrogenic activity in immature mouse using Uterine weight test at 25 ug dose; type: functional; how it was run: as §2
[20] = target: T2, Estrogen receptor (Mus musculus); test: Estrogenic activity in immature mouse using Uterine weight test at 10 ug dose; type: functional; how it was run: as §2

T2 sequence (O08537 whole entry, looked up): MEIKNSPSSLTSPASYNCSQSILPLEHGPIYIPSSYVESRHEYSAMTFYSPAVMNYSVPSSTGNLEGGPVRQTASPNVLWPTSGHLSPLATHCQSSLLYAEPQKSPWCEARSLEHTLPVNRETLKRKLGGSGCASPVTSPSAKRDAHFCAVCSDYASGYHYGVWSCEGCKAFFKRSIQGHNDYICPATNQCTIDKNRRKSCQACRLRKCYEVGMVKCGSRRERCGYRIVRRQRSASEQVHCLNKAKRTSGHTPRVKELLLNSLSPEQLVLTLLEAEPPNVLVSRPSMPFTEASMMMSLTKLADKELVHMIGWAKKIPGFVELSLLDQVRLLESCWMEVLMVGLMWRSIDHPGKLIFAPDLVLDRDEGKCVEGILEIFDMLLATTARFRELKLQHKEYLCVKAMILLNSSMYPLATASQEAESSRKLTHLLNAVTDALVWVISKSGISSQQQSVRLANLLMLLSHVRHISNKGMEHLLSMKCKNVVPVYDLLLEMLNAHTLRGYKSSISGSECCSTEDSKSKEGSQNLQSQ
T2 sequence (P19785 whole entry, looked up): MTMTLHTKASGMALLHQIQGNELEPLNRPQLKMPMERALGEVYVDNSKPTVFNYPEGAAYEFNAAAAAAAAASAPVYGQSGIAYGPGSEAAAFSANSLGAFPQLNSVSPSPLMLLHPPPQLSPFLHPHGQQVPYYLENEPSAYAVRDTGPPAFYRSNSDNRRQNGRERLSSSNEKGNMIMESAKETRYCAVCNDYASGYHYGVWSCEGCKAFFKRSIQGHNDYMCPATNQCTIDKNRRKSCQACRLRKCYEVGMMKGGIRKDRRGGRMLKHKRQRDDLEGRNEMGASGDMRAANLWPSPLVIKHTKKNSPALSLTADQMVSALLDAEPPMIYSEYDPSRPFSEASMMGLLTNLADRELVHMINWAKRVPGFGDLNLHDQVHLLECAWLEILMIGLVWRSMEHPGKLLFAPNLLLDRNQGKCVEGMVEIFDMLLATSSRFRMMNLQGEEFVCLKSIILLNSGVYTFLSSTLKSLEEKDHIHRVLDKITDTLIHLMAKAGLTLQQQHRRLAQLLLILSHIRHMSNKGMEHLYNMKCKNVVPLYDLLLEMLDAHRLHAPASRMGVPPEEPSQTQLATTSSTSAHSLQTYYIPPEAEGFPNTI

| SMILES | RBA [1] [%] | Estrogenic effect [2] | Estrogenic effect [3] | Estrogenic effect [4] | inhibition [5] [%] | inhibition [7] [%] | T/C (Mus musculus [8]) [%] | T/C [9] [%] | inhibition [14] [%] | also measured |
| --- | --- | --- | --- | --- | --- | --- | --- | --- | --- | --- |
| CC/C(=C(/c1ccccc1)c1cccc(OC(C)=O)c1)c1ccc(OC(C)=O)cc1 | 4.2 | 18 | 92 | 80 | 0 | 0 | 2 | 175 |  | inhibition [6]: 12% |
| CC/C(=C(\c1ccccc1)c1ccc(OCCN(C)C)cc1)c1ccccc1.O=C(O)CC(O)(CC(=O)O)C(=O)O [TAMOXIFEN CITRATE] |  |  |  |  |  |  |  |  |  | T/C (Mus musculus [10]): 4% |
| CC/C(=C(\c1ccccc1)c1ccc(OC(C)=O)cc1)c1cccc(OC(C)=O)c1 |  |  |  | 94 | 0 | 0 | 7 | 193 |  | relative binding affinity (RBA) [11]: 6.1; inhibition [12]: 0% |
| CC/C(=C(/c1ccc(OC(C)=O)cc1)c1cccc(OC(C)=O)c1)c1ccccc1 | 3.5 | 8 | 66 | 15 | 33 | 28 |  |  | 9 | Estrogenic effect [13]: 66; T/C (Mus musculus [15]): 8%; T/C [16]: 110% |
| CC/C(=C(/CC)c1ccc(O)cc1)c1ccc(O)cc1 [DIETHYLSTILBESTROL] |  |  |  |  |  |  |  |  |  | T/C (Mus musculus [17]): 3% |
| CC/C(=C(/c1ccccc1)c1ccc(OC(C)=O)cc1)c1cccc(OC(C)=O)c1 | 11.1 | 114 |  | 81 |  |  | 1 | 205 |  | Estrogenic effect [18]: 124 |
| CCC(=C(c1ccc(OC(C)=O)cc1)c1ccc(OC(C)=O)cc1)c1ccccc1 |  | 37 |  | 72 |  | 0 | 7 | 110 |  | Estrogenic effect [19]: 98; Estrogenic effect [20]: 85; inhibition [6]: 0% |
| CC/C(=C(\c1ccc(OC(C)=O)cc1)c1cccc(OC(C)=O)c1)c1ccccc1 | 8.7 | 23 | 73 | 35 | 32 | 41 | 25 | 116 | 3 | Estrogenic effect [13]: 85 |
| CC/C(=C(\c1ccccc1)c1cccc(OC(C)=O)c1)c1ccc(OC(C)=O)cc1 | 1.8 | 0 | 61 | 18 | 16 | 45 | 62 | 96 | 9 |  |

Reference: ChEMBL document CHEMBL1122873, “Acetoxy-substituted 1,1,2-triphenylbut-1-enes with antiestrogenic and mammary tumor inhibiting properties” (1985)
